In PMC3528827 (ACS chemical biology, 2012):

How the values were obtained:
[1] = Stability in biological systems; assay type: in vitro ADME
[2] = target: WT, W256L, and F263L mutant S1P3 (Homo sapiens, UniProt Q99500); experiment: [33P]S1P radioligand binding and competition, Jump-In CHO cells; settings: 0.1 nM [33P]S1P, W256L and F263L Jump-In cell lines (all cell lines)
Summary of the method: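 Jump-In TI CHO-K cells (5 × 105) stably expressing WT, W256L or F263L S1P3, serum-starved 4 h. Incubated 30 min at 4 °C with 0.1 nM [33P]S1P plus increasing competitor in 20 mM Tris-HCl pH 7.5, NaCl, NaF, EDTA, Na3VO4, 0.5% fatty-acid-free BSA and protease inhibitors. Washed three times cold, lysed in 0.5% SDS, scintillation-counted. Normalized to each line's uncompeted binding (100%).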

[3] = system: full panel of S1P receptors; experiment: Profiling against the full panel of S1P receptors; assay type: cell-based; settings: Supporting Table S3
[4] = target: T1, S1P3 (Homo sapiens, UniProt Q99500); experiment: Ligand-induced ERK phosphorylation; assay type: cell-based; settings: for ERK phosphorylation response: WT S1P3 Jump-In CHO cells
Summary of the method: (§1)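 Jump-In TI CHO-K cells carrying N-terminal triple-HA-tagged WT or point-mutant S1P3, stably retargeted and selected 4 weeks with blasticidin 10 μg/mL. Serum-starved 4 h, then exposed 5 min to increasing agonist. For antagonism, 1 uM antagonist was added 15 min beforehand or premixed with agonist. Phospho-p44/42 MAPK (Thr202/Tyr204) measured by sandwich ELISA; EC50 fitted from dose-response curves.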

[5] = Solubility; assay type: physicochemical
[6] = target: T2, F263L S1P3 (Homo sapiens, UniProt Q99500, F263L); experiment: ERK phosphorylation, F263L mutant S1P3; assay type: cell-based; settings: ERK phosphorylation assay, vs WT
Summary of the method: as §1

[7] = target: W256L S1P3 (Homo sapiens, UniProt Q99500, W256L); experiment: ERK phosphorylation, W256L mutant S1P3; assay type: cell-based; settings: ERK phosphorylation assay, vs WT
Summary of the method: as §1

[8] = target: T1, S1P3; experiment: S1P3-NFAT β-lactamase reporter; assay type: cell-based; settings: S1P3-CHO cells, calcium flux dependent β-lactamase assay
Summary of the method: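 CHO cells stably expressing human S1P3 and an NFAT-β-lactamase reporter, plated at 1 × 10^6/mL in phenol red-free DMEM with 0.5% charcoal/dextran FBS and held overnight at 37°C, 5% CO2. S1P dilution series plus six fixed allosteric-agonist levels (EC0–EC80), single-agonist controls, 4 h at 37°C. β-Lactamase FRET substrate with probenecid added, 2 h at room temperature. Read at ex 405 / em 535 and 460 nm. Mean ± SEM.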

[9] = target: T2, F263L S1P3; experiment: MAPmates multiplex assay pERK1/2; assay type: cell-based
[10] = target: R114A mutant S1P3 (Homo sapiens, UniProt Q99500, R114A); experiment: ERK phosphorylation, R114A mutant S1P3 Jump-In CHO cells; assay type: cell-based; settings: R114A mutant vs WT
Summary of the method: as §1

[11] = system: S1P1; settings: read-out: S1P1 EC50; in vitro; cited from earlier work
[12] = system: S1P4; settings: read-out: S1P4 EC50; in vitro; cited from earlier work
[13] = target: M98A mutant S1P3 (Homo sapiens, UniProt Q99500, M98A); experiment: ERK phosphorylation, M98A mutant S1P3 Jump-In CHO cells; assay type: cell-based
Summary of the method: as §1

[14] = target: T1, S1P3; experiment: Receptor assays coupled to Gi and Gq; assay type: cell-based; settings: ERK phosphorylation, calcium flux, β-arrestin, NFAT-β-lactamase assays
[15] = system: S1P2; settings: read-out: S1P2 EC50; in vitro; cited from earlier work
[16] = system: panel of 55 GPCRs, ion channels, and transporters; experiment: Ricerca profiling panel
[17] = system: S1P5; settings: read-out: S1P5 EC50; in vitro; cited from earlier work
[18] = ERK phosphorylation, SPM-242 at 1 uM

T2 sequence (Q99500 whole entry F263L): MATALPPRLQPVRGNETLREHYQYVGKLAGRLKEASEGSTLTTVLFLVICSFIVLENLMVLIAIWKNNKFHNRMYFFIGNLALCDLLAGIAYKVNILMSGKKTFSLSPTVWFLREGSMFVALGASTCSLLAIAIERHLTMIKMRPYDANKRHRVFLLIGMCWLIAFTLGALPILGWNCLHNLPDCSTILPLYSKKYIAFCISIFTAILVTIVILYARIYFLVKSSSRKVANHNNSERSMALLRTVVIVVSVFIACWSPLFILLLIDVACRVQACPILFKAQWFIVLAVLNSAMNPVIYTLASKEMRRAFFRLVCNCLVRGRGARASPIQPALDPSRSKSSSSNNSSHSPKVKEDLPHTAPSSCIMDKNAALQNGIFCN
T1 sequence (Q99500 whole entry): as the sequence (Q99500 whole entry F263L) above, with L263F counted along it
Chain of WT, W256L, and F263L mutant S1P3 (Q99500 whole entry W256L/F263L): as the sequence (Q99500 whole entry F263L) above, with W256L counted along it
Chain of W256L S1P3 (Q99500 whole entry W256L): as the sequence (Q99500 whole entry F263L) above, with W256L, L263F counted along it
Chain of R114A mutant S1P3 (Q99500 whole entry R114A): as the sequence (Q99500 whole entry F263L) above, with R114A, L263F counted along it
Chain of M98A mutant S1P3 (Q99500 whole entry M98A): as the sequence (Q99500 whole entry F263L) above, with M98A, L263F counted along it

effect of W256L mutation on ligand-induced receptor activation [7] | response on co-application of S1P and CYM-5541 [8] | ERK phosphorylation response [10] | signalling bias compared to S1P [14] | agonist efficacy: maximum level of ERK phosphorylation compared with S1P ([4]; WT S1P3 Jump-In stable CHO cells) | Structure (SMILES) | stability of phosphate-ester bond [1] | competition for [33P]S1P binding [2] | selectivity among S1P receptors [3] | right-shift of the concentration response curve of S1P [4, 18] | shift of the concentration response curve of CYM-5541 [4, 18] | solubility [5] | effect of F263L mutation on ligand-induced receptor activation [6] | receptor activation (pERK1/2) compared to WT S1P3 [9] | EC50 [11] | EC50 [12] | ERK phosphorylation response [13] | EC50 [15] | ERK phosphorylation response [4] | activity in Ricerca profiling panel [16] | EC50 [17]
– | – | – | – | – | NC(CO)(CCc1ccc(Sc2cccc(O)c2)cc1Cl)COP(=O)(O)O (single isomer, unassigned; (+)) [SPM-242, (+)-2-amino-4-(2-chloro-4-((3-hydroxyphenyl)thio)phenyl)-2-(hydroxymethyl)butyl dihydrogen phosphate] | extremely labile | reversed [^33P]S1P binding competitively in a dose dependent manner | selective for S1P3 | 152 fold | 6 fold | low solubility | – | – | – | – | – | – | – | – | –
did not affect | additive and no synergy was observed | comparable for WT and R114A | no such differences were observed | full agonist | O=C(c1cc(C2CC2)on1)N(C1CCCCC1)C1CCCCC1 [CYM-5541, N,N-dicyclohexyl(5-cyclopropylisoxazol-3-yl)carboxamide] | – | unable to compete | – | – | – | low solubility | shifted CYM-5541-induced receptor activation | significantly diminished receptor activation | > 10 µM | > 50 µM | agonist dose-dependent ERK phosphorylation | > 50 µM | agonist dose-dependent ERK phosphorylation | no significant activities | > 25 µM
did not affect | – | unable to respond | – | – | CCCCCCCCCCCCC/C=C/[C@@H](O)[C@@H](N)COP(=O)(O)O [S1P, Sphingosine 1-phosphate, reference compound] | – | competitively reversed in a dose dependent manner | – | – | – | – | not S1P-induced activation | – | – | – | agonist dose-dependent ERK phosphorylation | – | agonist dose-dependent ERK phosphorylation | – | –
